Consider 16 molecules from PubChem BioAssay.

A short description of assay [1]: Her2 expression decrease, cell viability multiplex – SKBR3 breast tumor cells, AlphaScreen, ATP viability, primary screen (AID 461;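 active = Her2 level under about 52% in both replicate screens, with viability over 70% of control, limit read from the data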;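 as to Her2 level: lower value means less Her2 protein in the cells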;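 as to viability: percent of carrier control wells set as 100% viability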). The conditions noted are these: SKBR3 Her2 protein level, 18-24 h, measured here: SKBR3 viability, ATP luminescence, at 10 µM.
Assay [2] addresses Receptor tyrosine-protein kinase erbB-2 (Homo sapiens) (UniProt P04626). The description is as above. The conditions noted are these: 18-24 h, at 10 µM, stronger effect = lower value.
Assay [3] can be described thus: reduced viability of SK-BR-3 breast cancer cells – cell-based, 24 h, human, pilot screen (AID 572).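 Also: compound exposure lasted between 18 and 24 h rather than exactly 24 h; 100% = carrier-treated control wells.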 The settings on record: SK-BR-3 viability, CellTiter-Glo luminescence, at 10 µM, stronger effect = lower value.
Assay [4] in a line: HUVEC growth inhibition – cell-based, human, primary screen (AID 575;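 active = viability at or below 30% in both replicate assays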;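 also: 100% = median of untreated cell wells with 0.1% DMSO on each plate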). The conditions noted are these: HUVEC proliferation, CellTiter-Glo luminescence, 72 h; at 10 µM; stronger effect = lower value. Summed up: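 Test system – primary HUVEC, no more than 12 passages · Dosing – one dose, 10 µM final, 0.1% DMSO · Times – 72 h treatment at 37 °C · Measured by – ATP-based CellTiter-Glo luminescent read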
Background: In ATP-based viability assays light output follows the ATP content of the culture.

Assay [5] is described as follows: H69AR cell proliferation blockers – human, duplicate replicates, primary screen (AID 580;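 active = viability at or under a set limit in both replicates, limit being median viability minus 3 SD, cut at about 48% in these data, passing the limit was not always enough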;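 also: 100% = mean luminescence of untreated wells and 0% = no signal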). The conditions noted are these: H69AR lung tumor cells viability, ATP luminescence, 72 h; at 10 µM; stronger effect = lower value.
Assay [6] in a line: MRP1 drug-resistance reversers in H69AR cells – cell-based, doxorubicin co-treatment, pilot screen (AID 601;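 active = viability loss from added drug above about 55%, and viability with drug at most 40%, in both replicates, limit read from the data, passing the limit was not always enough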). The settings on record: CellTiter-Glo, 72 h, at 10 µM; for differential viability (reversal): stronger effect = higher value.
Assay [7] is described as follows: yeast transport mutant growth inhibition pilot in 384-well plates, post-Golgi transport modulator project (AID 636; in the data active = inhibition above about 31%). The settings on record: absorbance 615 nm, about 18 h, stronger effect = higher value.
Assay [8] is described as follows: growth suppression of yeast trafficking mutant, preliminary HTS, modulators of trafficking downstream of Golgi apparatus project, 1536-format plate, OD 615 nm (AID 637; in the data active = inhibition above about 30%). The conditions noted are these: yeast transport mutant growth, absorbance 615 nm, 18 h; stronger effect = higher value.
Where [9] appears, read: H69AR cells + 2 uM doxorubicin, measured here: viability with 2 uM doxorubicin, stronger effect = lower value.
[10] abbreviates: H69AR cells, compound alone cytotoxicity.

Active and inactive are the calls of the source.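 The calls were made as follows, unless noted: active = viability at or below 10% of carrier control in both of two separate runs; inconclusive = viability at or below 10% in only one of the two runs; inactive = the rest.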

Sequence of Receptor tyrosine-protein kinase erbB-2 (Homo sapiens) (P04626 whole entry, looked up): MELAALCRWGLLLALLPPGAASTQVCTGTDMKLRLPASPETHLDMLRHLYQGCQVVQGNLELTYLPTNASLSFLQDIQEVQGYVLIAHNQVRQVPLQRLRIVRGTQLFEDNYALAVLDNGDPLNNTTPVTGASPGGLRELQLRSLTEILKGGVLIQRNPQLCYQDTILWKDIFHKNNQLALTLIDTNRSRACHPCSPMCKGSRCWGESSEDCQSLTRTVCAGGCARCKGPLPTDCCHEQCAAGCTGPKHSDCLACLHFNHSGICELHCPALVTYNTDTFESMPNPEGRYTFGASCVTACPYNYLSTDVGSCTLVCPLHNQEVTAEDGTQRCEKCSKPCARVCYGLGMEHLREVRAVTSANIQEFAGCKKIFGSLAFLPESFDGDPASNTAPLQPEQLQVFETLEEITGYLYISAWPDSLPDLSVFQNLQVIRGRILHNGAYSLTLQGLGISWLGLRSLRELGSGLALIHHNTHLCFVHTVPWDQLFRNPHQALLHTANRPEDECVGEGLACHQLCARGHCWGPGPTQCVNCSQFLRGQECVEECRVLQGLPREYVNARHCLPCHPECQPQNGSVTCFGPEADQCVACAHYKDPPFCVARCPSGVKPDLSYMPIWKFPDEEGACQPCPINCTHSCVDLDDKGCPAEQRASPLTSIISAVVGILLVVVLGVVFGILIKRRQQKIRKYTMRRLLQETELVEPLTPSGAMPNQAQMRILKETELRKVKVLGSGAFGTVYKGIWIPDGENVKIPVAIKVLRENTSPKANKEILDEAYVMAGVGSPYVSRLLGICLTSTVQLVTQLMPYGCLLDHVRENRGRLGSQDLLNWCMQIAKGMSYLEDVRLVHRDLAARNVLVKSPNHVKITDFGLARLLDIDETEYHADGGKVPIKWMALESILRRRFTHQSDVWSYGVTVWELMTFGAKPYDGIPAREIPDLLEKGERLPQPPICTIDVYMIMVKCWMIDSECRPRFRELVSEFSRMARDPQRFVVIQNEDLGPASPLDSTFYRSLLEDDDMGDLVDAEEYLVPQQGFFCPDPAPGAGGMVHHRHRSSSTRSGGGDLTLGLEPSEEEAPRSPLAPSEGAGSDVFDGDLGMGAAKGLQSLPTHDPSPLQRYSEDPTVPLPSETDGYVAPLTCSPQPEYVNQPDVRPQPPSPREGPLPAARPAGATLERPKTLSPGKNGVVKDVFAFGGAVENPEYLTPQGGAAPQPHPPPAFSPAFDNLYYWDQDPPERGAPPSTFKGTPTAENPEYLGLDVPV

By viability is commonly meant a read-out of living cells in per cent, often relative to untreated cells. As a reminder, the inhibition is the drop in the measured response relative to a control, in per cent. In the case of `Fc1ccc(-n2c(Cc3ccccc3)nnc2SCc2nc(-c3cccs3)no2)cc1`, the viability is 99.5% in assay [1]; 99.5% (inactive) in assay [3]; 73.1% (inactive) in assay [4]; 94.1% (inactive) in assay [5]; 76.2% in assay [6] (setting [9]); 94.1% in assay [6] (setting [10]). Besides, the Her2 level in assay [2] was 92.5% (inactive). Also, the differential viability (reversal) in assay [6] (H69AR cells + 2 uM doxorubicin) was 17.9% (inactive). In addition, the values for the inhibition in assay [7] and in assay [8] were -3.73% (inactive) and -0.98% (inactive), respectively.

Turning to `Cn1c(=N)c(S(=O)(=O)c2ccc(Cl)cc2)cc2c(=O)n3ccccc3nc21`, the viability in assay [1] is 110%; in assay [3], 110% (inactive); in assay [4] it was 85.4% (inactive); in assay [5] it was 83.1% (inactive); in assay [6] (setting [9]), 86.7%; in assay [6] (setting [10]), 83.1%. The Her2 level in assay [2] was 106% (inactive). For the same molecule, the differential viability (reversal) in assay [6] (H69AR cells + 2 uM doxorubicin) is -3.57% (inactive). The results for the inhibition in assay [7] and in assay [8] were -1.95% (inactive) and -1.67% (inactive), respectively.

Consider `CCn1nnnc1SCC(=O)Nc1nnc(C(C)C)s1`, for which the viability in assay [1] is 88.5%; in assay [3] it was 88.5% (inactive); in assay [4], 103% (inactive); in assay [5], 92.2% (inactive); in assay [6] (setting [9]), 89.8%; in assay [6] (setting [10]), 92.2%. Further, in assay [2], the Her2 level was 84.5% (inactive). Further, the differential viability (reversal) in assay [6] (H69AR cells + 2 uM doxorubicin) is 2.35% (inactive). Besides, the inhibition is -4.4% (inactive) in assay [7] and 3.11% (inactive) in assay [8].

Take `CC(=O)c1cccc(-n2nnnc2SCC(=O)N2CCCC2)c1`: the viability in assay [1] is 93.5%; in assay [3], 93.5% (inactive); in assay [4], 83.1% (inactive); in assay [5], 87.9% (inactive); in assay [6] (setting [9]), 90.7%; in assay [6] (setting [10]) it was 87.9%. The Her2 level in assay [2] is 88% (inactive). Besides, in assay [6] (H69AR cells + 2 uM doxorubicin), the differential viability (reversal) was -2.82% (inactive). The inhibition in assay [7] is -3.55% (inactive); in assay [8], -7.5% (inactive).

Consider `O=C(Cn1nnc(-c2cccs2)n1)OC1CCCCC1`, for which the viability is 94.5% in assay [1]; 94.5% (inactive) in assay [3]; 81.7% (inactive) in assay [4]; 110% (inactive) in assay [5]; 93.3% in assay [6] (setting [9]); 110% in assay [6] (setting [10]). Also, in assay [2], the Her2 level is 104% (inactive). For the same molecule, the differential viability (reversal) in assay [6] (H69AR cells + 2 uM doxorubicin) is 16.9% (inactive). The values for the inhibition in assay [7] and in assay [8] were -4.93% (inactive) and -3.39% (inactive), respectively.

`O=C(c1cccnc1)N1CCc2ccccc21`: the viability in assay [1] was 74%; in assay [3] it was 74% (inactive); in assay [4], 88.1% (inactive); in assay [5], 95% (inactive); in assay [6] (setting [9]), 111%; in assay [6] (setting [10]) it was 95%. Also, the Her2 level in assay [2] is 77.5% (inactive). For the same molecule, the differential viability (reversal) in assay [6] (H69AR cells + 2 uM doxorubicin) was -16.3% (inactive). Moreover, the inhibition was -5.68% (inactive) in assay [7] and -0.16% (inactive) in assay [8].

For the molecule `COc1ccc(C(C)=O)c(OC(=O)c2ccc(OC)c(OC)c2)c1`, the viability in assay [1] was 104%; in assay [3] it was 104% (inactive); in assay [4], 92.8% (inactive); in assay [5], 98.6% (inactive); in assay [6] (setting [9]), 97.5%; in assay [6] (setting [10]), 98.6%. Also, the Her2 level in assay [2] was 88.5% (inactive). Further, the differential viability (reversal) in assay [6] (H69AR cells + 2 uM doxorubicin) is 1.11% (inactive). The inhibition in assay [7] was -6.4% (inactive); in assay [8], -3.33% (inactive).

Take `Cn1cnc(S(=O)(=O)NCc2cccs2)c1`: the viability was 102% in assay [1]; 102% (inactive) in assay [3]; 96.5% (inactive) in assay [4]; 95.5% (inactive) in assay [5]; 87.8% in assay [6] (setting [9]); 95.5% in assay [6] (setting [10]). The Her2 level in assay [2] is 102% (inactive). The differential viability (reversal) in assay [6] (H69AR cells + 2 uM doxorubicin) was 7.67% (inactive). The inhibition in assay [7] is 0.68% (inactive); in assay [8], -1.9% (inactive).

In the case of `COc1cc(S(=O)(=O)N2CCOCC2)ccc1NC(=O)COC(=O)C12CC3CC(CC(C3)C1)C2`, the viability in assay [1] was 92%; in assay [3] it was 92% (inactive); in assay [4], 87.2% (inactive); in assay [5], 85% (inactive); in assay [6] (setting [9]), 96.2%; in assay [6] (setting [10]), 85%. Moreover, in assay [2], the Her2 level was 73.5% (inactive). Besides, the differential viability (reversal) in assay [6] (H69AR cells + 2 uM doxorubicin) is -11.2% (inactive). Besides, the inhibition in assay [7] was 0.38% (inactive); in assay [8] it was -11.7% (inactive).

Consider `c1ccc(SCc2nc3ccccc3[nH]2)nc1`, for which the viability is 99.5% in assay [1]; 99.5% (inactive) in assay [3]; 103% (inactive) in assay [4]; 90.6% (inactive) in assay [5]; 97.5% in assay [6] (setting [9]); 90.6% in assay [6] (setting [10]). Moreover, in assay [2], the Her2 level is 107% (inactive). Moreover, the differential viability (reversal) in assay [6] (H69AR cells + 2 uM doxorubicin) was -6.88% (inactive). The inhibition in assay [7] is -5.87% (inactive); in assay [8] it was 22.3% (inactive).

On to `O=C(NCc1ccccn1)C(C(=O)c1ccc(F)cc1)n1ccccc1=O` (stereo not given), for which the viability in assay [1] is 86.5%; in assay [3], 86.5% (inactive); in assay [4], 97.9% (inactive); in assay [5] it was 96.4% (inactive); in assay [6] (setting [9]), 100%; in assay [6] (setting [10]) it was 96.4%. Besides, in assay [2], the Her2 level was 95.5% (inactive). Besides, the differential viability (reversal) in assay [6] (H69AR cells + 2 uM doxorubicin) is -3.97% (inactive). Moreover, the inhibition is -4.05% (inactive) in assay [7] and 4.1% (inactive) in assay [8].

As to `Cc1[nH]c2ccccc2c(=O)c1CN(C)Cc1ccccc1`, the viability in assay [1] was 92.5%; in assay [3], 92.5% (inactive); in assay [4] it was 100% (inactive); in assay [5], 91.8% (inactive); in assay [6] (setting [9]) it was 89.3%; in assay [6] (setting [10]), 91.8%. The Her2 level in assay [2] was 95% (inactive). For the same molecule, the differential viability (reversal) in assay [6] (H69AR cells + 2 uM doxorubicin) is 2.49% (inactive). Further, the results for the inhibition in assay [7] and in assay [8] were -4.21% (inactive) and -0.98% (inactive), respectively.

For `O=C(NCCc1c[nH]c2ccccc12)c1ccc(S(=O)(=O)NCc2ccco2)cc1`, the viability in assay [1] was 93.5%; in assay [3], 93.5% (inactive); in assay [4], 60.2% (inactive); in assay [5], 65.6% (inactive); in assay [6] (setting [9]), 77.5%; in assay [6] (setting [10]), 65.6%. In addition, the Her2 level in assay [2] was 83.5% (inactive). Also, the differential viability (reversal) in assay [6] (H69AR cells + 2 uM doxorubicin) was -11.9% (inactive). The inhibition in assay [7] is -1.82% (inactive); in assay [8] it was -5.4% (inactive).

Turning to `Cn1c(SCc2cccc3ccccc23)nnc1-c1ccco1`, the viability in assay [1] was 76%; in assay [3], 76% (inactive); in assay [4] it was 126% (inactive); in assay [5], 92.4% (inactive); in assay [6] (setting [9]) it was 84.5%; in assay [6] (setting [10]), 92.4%. The Her2 level in assay [2] is 98.5% (inactive). Besides, the differential viability (reversal) in assay [6] (H69AR cells + 2 uM doxorubicin) was 7.87% (inactive). Moreover, the inhibition in assay [7] was -0.93% (inactive); in assay [8], -6.94% (inactive).

For the molecule `NC(=O)c1ccccc1NC(=O)CN1CCOCC1`, the viability in assay [1] was 106%; in assay [3] it was 106% (inactive); in assay [4], 104% (inactive); in assay [5], 88.1% (inactive); in assay [6] (setting [9]), 81.9%; in assay [6] (setting [10]), 88.1%. Besides, the Her2 level in assay [2] is 87% (inactive). In addition, the differential viability (reversal) in assay [6] (H69AR cells + 2 uM doxorubicin) was 6.19% (inactive). In addition, the inhibition in assay [7] was -1.87% (inactive); in assay [8], 0.32% (inactive).

As for `CC/C(O)=C(/C#N)c1nnc2n1CCCCC2`, the viability in assay [1] was 100%; in assay [3], 100% (inactive); in assay [4], 101% (inactive); in assay [5] it was 97.4% (inactive); in assay [6] (setting [9]), 86.5%; in assay [6] (setting [10]), 97.4%. In addition, the Her2 level in assay [2] is 84% (inactive). For the same molecule, the differential viability (reversal) in assay [6] (H69AR cells + 2 uM doxorubicin) was 10.8% (inactive). Also, the inhibition in assay [7] is -4.68% (inactive); in assay [8], -5.71% (inactive).
